Drawing on ChEMBL document CHEMBL1782031, “Urea/thiourea derivatives of quinazolinone-lysine conjugates: synthesis and structure-activity relationships of a new series of antimicrobials” (2011), this text covers zone of inhibition for 29 molecules.

Holding throughout (format): functional
What all share (conditions): read-out: DIZ

A short description of experiment [1]: Antibacterial activity against Xanthomonas campestris pvs. at 10 ug/disc after 24 hrs by disc diffusion method. The gist of the method: (§1)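 Disc diffusion assay. Discs were held at 4 °C for 2 h so the compounds could diffuse, then incubated at 28 °C. Inhibition zone diameters were measured in mm after 24 h. Each compound was tested in triplicate.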
(Agar diffusion results depend on both activity and mobility in agar.)

Experiment [2] relates to Bacillus subtilis. The experiment is described as follows: Antibacterial activity against Bacillus subtilis at 10 ug/disc after 24 hrs by disc diffusion method. The gist of the method: as §1
The test system of experiment [3] is Escherichia coli. The experiment is described as follows: Antibacterial activity against Escherichia coli at 10 ug/disc after 24 hrs by disc diffusion method. The gist of the method:
as §1

In experiment [4] the test system is Xanthomonas oryzae. Kind of experiment: Antibacterial activity against Xanthomonas oryzae at 10 ug/disc after 24 hrs by disc diffusion method.
In experiment [5] the test system is Pseudomonas fluorescens. The experiment is described as follows: Antibacterial activity against Pseudomonas fluorescens at 10 ug/disc after 24 hrs by disc diffusion method. The gist of the method:
as §1

`O=C(CCCc1nc2ccccc2c(=O)[nH]1)N[C@@H](CCCCNC(=S)Nc1cccc(F)c1)C(=O)O`: the zone of inhibition at 10 µg/disc in experiment [1] came out at 33 mm; in experiment [2], 34 mm; in experiment [3] it was 32 mm; in experiment [4] it was 34 mm; in experiment [5] it was 32 mm.
In the case of `COC(=O)[C@H](CCCCNC(=S)Nc1ccccc1C)NC(=O)CCCc1nc2ccccc2c(=O)[nH]1`, the zone of inhibition at 10 µg/disc in experiment [1] turned out to be 25 mm; in experiment [2], 22 mm; in experiment [3] it was 23 mm; in experiment [4], 24 mm; in experiment [5] it was 23 mm.
Regarding `COC(=O)[C@H](CCCCNC(C)=O)NC(=O)CCCc1nc2ccccc2c(=O)[nH]1`, the zone of inhibition at 10 µg/disc in experiment [1] turned out to be 6 mm; in experiment [2] it was 8 mm; in experiment [3], 9 mm; in experiment [4], 8 mm; in experiment [5], 7 mm.
For the molecule `COC(=O)[C@H](CCCCNC(=O)Nc1ccc(OC)cc1)NC(=O)CCc1nc2ccccc2c(=O)[nH]1`, the zone of inhibition at 10 µg/disc in experiment [1] came to 26 mm; in experiment [2], 22 mm; in experiment [3] it was 23 mm; in experiment [4], 28 mm; in experiment [5], 25 mm.
Taken in the same sequence, the figures for `Cc1cc(F)ccc1NC(=S)NCCCC[C@H](NC(=O)CCc1nc2ccccc2c(=O)[nH]1)C(=O)O` were 34 mm, 34 mm, 33 mm, 35 mm and 35 mm.
The like results for `Cc1ccccc1NC(=S)NCCCC[C@H](NC(=O)CCCc1nc2ccccc2c(=O)[nH]1)C(=O)O` were, in that order, 26 mm, 23 mm, 24 mm, 25 mm and 25 mm.
Turning to `COC(=O)[C@H](CCCCNC(=O)Nc1ccc(Cl)cc1)NC(=O)CCCc1nc2ccccc2c(=O)[nH]1`, the zone of inhibition at 10 µg/disc in experiment [1] is 28 mm; in experiment [2], 25 mm; in experiment [3] it was 26 mm; in experiment [4], 30 mm; in experiment [5], 29 mm.
Taken in the same sequence, the figures for `CS(=O)(=O)NCCCC[C@H](NC(=O)CCc1nc2ccccc2c(=O)[nH]1)C(=O)O` were 10 mm, 9 mm, 9 mm, 10 mm and 12 mm.
The like results for `CC(=O)NCCCC[C@H](NC(=O)CCCc1nc2ccccc2c(=O)[nH]1)C(=O)O` were, in that order, 14 mm, 10 mm, 11 mm, 12 mm and 10 mm.
With `COC(=O)[C@H](CCCCNS(C)(=O)=O)NC(=O)CCc1nc2ccccc2c(=O)[nH]1`, the zone of inhibition at 10 µg/disc in experiment [1] stood at 8 mm; in experiment [2], 8 mm; in experiment [3], 6 mm; in experiment [4] it was 11 mm; in experiment [5] it was 9 mm.
As for `O=C(CCCc1nc2ccccc2c(=O)[nH]1)N[C@@H](CCCCNC(=O)Nc1ccc(Cl)cc1)C(=O)O`, the zone of inhibition at 10 µg/disc in experiment [1] came to 28 mm; in experiment [2], 29 mm; in experiment [3], 28 mm; in experiment [4], 29 mm; in experiment [5], 30 mm.
Consider `CS(=O)(=O)NCCCC[C@H](NC(=O)CCCc1nc2ccccc2c(=O)[nH]1)C(=O)O`, for which the zone of inhibition at 10 µg/disc was determined as 11 mm in experiment [1]; 12 mm in experiment [2]; 11 mm in experiment [3]; 10 mm in experiment [4]; 12 mm in experiment [5].
Consider `COC(=O)[C@H](CCCCNC(=O)Nc1ccc(Cl)cc1)NC(=O)CCc1nc2ccccc2c(=O)[nH]1`, for which the zone of inhibition at 10 µg/disc worked out at 28 mm in experiment [1]; 24 mm in experiment [2]; 28 mm in experiment [3]; 29 mm in experiment [4]; 29 mm in experiment [5].
Turning to `COC(=O)[C@H](CCCCN)NC(=O)CCCc1nc2ccccc2c(=O)[nH]1`, the zone of inhibition at 10 µg/disc is 12 mm in experiment [1]; 10 mm in experiment [2]; 9 mm in experiment [3]; 12 mm in experiment [4]; 10 mm in experiment [5].
Regarding `COC(=O)[C@H](CCCCNC(=O)Nc1ccc(OC)cc1)NC(=O)CCCc1nc2ccccc2c(=O)[nH]1`, the zone of inhibition at 10 µg/disc in experiment [1] is 24 mm; in experiment [2] it was 20 mm; in experiment [3], 21 mm; in experiment [4], 25 mm; in experiment [5] it was 22 mm.
The like results for `O=C(CCCc1nc2ccccc2c(=O)[nH]1)N[C@@H](CCCCNC(=O)Nc1cccc(F)c1)C(=O)O` were, in that order, 34 mm, 35 mm, 36 mm, 36 mm and 35 mm.
The like results for `CC(=O)NCCCC[C@H](NC(=O)CCc1nc2ccccc2c(=O)[nH]1)C(=O)O` were, in that order, 12 mm, 11 mm, 10 mm, 14 mm and 13 mm.
The like results for `O=C(CCc1nc2ccccc2c(=O)[nH]1)N[C@@H](CCCCNC(=O)Nc1ccc(Cl)cc1)C(=O)O` were, in that order, 30 mm, 28 mm, 30 mm, 30 mm and 32 mm.
Consider `COc1ccc(NC(=O)NCCCC[C@H](NC(=O)CCc2nc3ccccc3c(=O)[nH]2)C(=O)O)cc1`, for which the zone of inhibition at 10 µg/disc amounted to 28 mm in experiment [1]; 24 mm in experiment [2]; 25 mm in experiment [3]; 28 mm in experiment [4]; 27 mm in experiment [5].
As to `COC(=O)[C@H](CCCCN)NC(=O)CCc1nc2ccccc2c(=O)[nH]1`, the zone of inhibition at 10 µg/disc in experiment [1] was 9 mm; in experiment [2], 6 mm; in experiment [3], 8 mm; in experiment [4], 10 mm; in experiment [5], 10 mm.
As for `COC(=O)[C@H](CCCCNC(=S)Nc1cccc(F)c1)NC(=O)CCCc1nc2ccccc2c(=O)[nH]1`, the zone of inhibition at 10 µg/disc in experiment [1] turned out to be 34 mm; in experiment [2], 34 mm; in experiment [3], 35 mm; in experiment [4] it was 36 mm; in experiment [5], 33 mm.
Take `COC(=O)[C@H](CCCCNC(=S)Nc1cccc(F)c1)NC(=O)CCc1nc2ccccc2c(=O)[nH]1`: the zone of inhibition at 10 µg/disc in experiment [1] was determined as 38 mm; in experiment [2], 36 mm; in experiment [3], 38 mm; in experiment [4], 35 mm; in experiment [5] it was 36 mm.
Regarding `Cc1cc(F)ccc1NC(=S)NCCCC[C@H](NC(=O)CCCc1nc2ccccc2c(=O)[nH]1)C(=O)O`, the zone of inhibition at 10 µg/disc in experiment [1] is 32 mm; in experiment [2] it was 33 mm; in experiment [3] it was 34 mm; in experiment [4], 33 mm; in experiment [5] it was 34 mm.
On to `COC(=O)[C@H](CCCCNC(=O)OC(C)(C)C)NC(=O)CCc1nc2ccccc2c(=O)[nH]1`, for which the zone of inhibition at 10 µg/disc in experiment [1] was determined as 12 mm; in experiment [2] it was 8 mm; in experiment [3], 9 mm; in experiment [4] it was 12 mm; in experiment [5] it was 11 mm.
Take `COC(=O)[C@H](CCCCNC(=O)Nc1cccc(F)c1)NC(=O)CCc1nc2ccccc2c(=O)[nH]1`: the zone of inhibition at 10 µg/disc in experiment [1] was 37 mm; in experiment [2], 35 mm; in experiment [3] it was 36 mm; in experiment [4], 36 mm; in experiment [5], 36 mm.
In the case of `COC(=O)[C@H](CCCCNC(=S)Nc1ccc(F)cc1C)NC(=O)CCCc1nc2ccccc2c(=O)[nH]1`, the zone of inhibition at 10 µg/disc was found to be 30 mm in experiment [1]; 32 mm in experiment [2]; 33 mm in experiment [3]; 32 mm in experiment [4]; 33 mm in experiment [5].
With `CN(C)[C@@H]1C(O)=C(C(N)=O)C(=O)[C@@]2(O)C(O)=C3C(=O)c4c(O)cccc4[C@@](C)(O)[C@H]3C[C@@H]12` [TETRACYCLINE], the figures for the zone of inhibition at 10 µg/disc in experiment [1] and in experiment [4] were 19 mm and 18 mm, respectively.
With `CC(C)(C)OC(=O)NCCCC[C@H](NC(=O)CCc1nc2ccccc2c(=O)[nH]1)C(=O)O`, the zone of inhibition at 10 µg/disc in experiment [1] was 13 mm; in experiment [2], 10 mm; in experiment [3], 11 mm; in experiment [4], 14 mm; in experiment [5], 14 mm.
`CN[C@@H]1[C@H](O[C@H]2[C@H](O[C@H]3[C@H](O)[C@@H](O)[C@H](N=C(N)N)[C@@H](O)[C@@H]3N=C(N)N)O[C@@H](C)[C@]2(O)C=O)O[C@@H](CO)[C@H](O)[C@H]1O` [STREPTOMYCIN]: the zone of inhibition at 10 µg/disc in experiment [2] was 17 mm; in experiment [3], 21 mm; in experiment [5], 23 mm.
